The record followed here is ChEMBL document CHEMBL1147553, “Betulinic acid and its derivatives as anti-angiogenic agents” (Bioorg Med Chem Lett, 2004).

Experiment [1] is described as follows: Endothelial cell specificity of compound was determined as cytotoxicity on human tumor cell line A549 to that of endothelial cell. It counts as functional. The gist of the method: (§1)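 Cells (10⁴) exposed in triplicate wells to 0.5–10 µg/mL compound from DMSO stock (final DMSO <0.1%). Cells grown in DMEM with L-glutamine, 25 mM HEPES, 10% FBS and antibiotics at 37 °C, 5% CO2. MTT read-out after 120 h. IC50 is the mean of three experiments. Specificity ratio is IC50 in tumor cell divided by IC50 in ECV304.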

Experiment [2] can be described thus: Endothelial cell specificity of compound was determined as cytotoxicity on human tumor cell line PA-1 to that of endothelial cell. The format is functional. The gist of the method:
as §1

Experiment [3] in a line: Endothelial cell specificity of compound was determined as cytotoxicity on human tumor cell line L132 to that of endothelial cell. It counts as functional. The gist of the method:
as §1

Experiment [4] can be described thus: Endothelial cell specificity of compound was determined as cytotoxicity on human tumor cell line DU145 to that of endothelial cell. The format is functional. The gist of the method: as §1
The subject of experiment [5] is ECV-304. The experiment in a line: Half-maximal cytotoxic concentration of compound against endothelial cell line ECV304. It counts as functional, cell-based. As to conditions: Homo sapiens. The gist of the method: as §1

Broadly, the IC50 is the midpoint of a concentration-inhibition curve. Low readings indicate greater potency in that assay, high ones weaker potency in that assay.

Converted amounts (≈) assume the structure as drawn.

As for `CC(C)[C@@H]1CC[C@]2(C(=O)O)CC[C@]3(C)C(CCC4[C@@]5(C)CC/C(=N\Nc6ccc(F)cc6)C(C)(C)C5CC[C@]43C)C12` (stereo not given in full), the ECS ratio came to 20 in experiment [1], 1.4 in experiment [2], 11.1 in experiment [3] and 3.7 in experiment [4]. The compound also had an IC50 in experiment [5] of 0.35 µg/mL (≈ 0.62 µM).

On to `CC(C)[C@@H]1CC[C@]2(C(=O)O)CC[C@]3(C)C(CCC4[C@@]5(C)CC/C(=N\Nc6c(Cl)cc(Cl)cc6Cl)C(C)(C)C5CC[C@]43C)C12` (stereo not given in full), for which the ECS ratio in experiment [1] was found to be 19; in experiment [2], 5.2; in experiment [3] it was 11.4; in experiment [4], 6.6. This compound also returned an IC50 in experiment [5] of 0.21 µg/mL (≈ 0.323 µM).

In the case of `CC(C)[C@@H]1CC[C@]2(C(=O)O)CC[C@]3(C)C(CCC4[C@@]5(C)CC(Br)[C@H](O)C(C)(C)C5CC[C@]43C)C12` (stereo not given in full), the ECS ratio in experiment [1] is 11.5; in experiment [2] it was 7.4; in experiment [3] it was 3.1; in experiment [4], 7. The compound also gave a half-inhibitory concentration (IC50) in experiment [5] of 0.27 µg/mL (≈ 0.502 µM).

Consider `CC(C)[C@@H]1CC[C@]2(C(=O)O)CC[C@]3(C)C(CCC4[C@@]5(C)CC/C(=N\NC(=O)c6ccccc6)C(C)(C)C5CC[C@]43C)C12` (stereo not given in full), for which the ECS ratio worked out at 27.7 in experiment [1], 4.3 in experiment [2], 1 in experiment [3] and 7.7 in experiment [4]. The compound also showed a concentration for half-maximal inhibition (IC50) in experiment [5] of 0.39 µg/mL (≈ 0.678 µM).

With `C=C(C)[C@@H]1CC[C@]2(C(=O)O)CC[C@]3(C)[C@H](CC[C@@H]4[C@@]5(C)CC[C@H](O)C(C)(C)[C@@H]5CC[C@]43C)[C@@H]12` [BETULINIC ACID], the ECS ratio in experiment [1] is recorded as 1.1; in experiment [2] it was 3.2; in experiment [3], 1; in experiment [4] it was 2.2. Further, the midpoint of inhibition in experiment [5], the IC50, lay at 1.26 µg/mL (≈ 2.76 µM).

In the case of `C=C(C)[C@@H]1CC[C@]2(C(=O)O)CC[C@]3(C)[C@H](CC[C@@H]4[C@@]5(C)CCC(=O)C(C)(C)[C@@H]5CC[C@]43C)[C@@H]12` [BETUNOLIC ACID], the ECS ratio turned out to be 9.8 in experiment [1], 9.2 in experiment [2], 3.2 in experiment [3] and 14.2 in experiment [4]. Also, half-maximal inhibition in experiment [5] (IC50) was put at 0.28 µg/mL (≈ 0.616 µM).
